An excerpt weighted towards active compounds, which were near 2.8% of everything screened.
EP2 modulator: EP2 receptor modulators, cAMP readout, primary screen, cell-based, HTRF cAMP, PGE2 stimulation | Prostaglandin E2 receptor EP2 subtype (Homo sapiens), P43116 | EP2-expressing cells, cAMP HTRF FRET, PGE2 co-stimulation | induction, % at 25 µM | 260,000 tested, 0.83% active | AID 940, 2007;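 active means compounds whose cAMP rise, as percent of the full-agonist control response, exceeds 60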;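 further: rat C6 glioma line stably carrying human EP2 under a CMV promoter; the protocol text gives 20 µM as final concentration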
PGE2 EP2 inh: human EP2 receptor antagonists, primary screen, TR-FRET cAMP, C6 glioma cells; Prostaglandin E2 receptor EP2 subtype (Homo sapiens), P43116; C6 glioma cells expressing human EP2; cells stimulated with saturating PGE2; inhibition, % at 25 µM; 260,000 tested, 0.52% active; AID 1422, 2008;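 active means percent inhibition above 40 after rounding to a whole number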;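 further: rat C6 glioma host cells with rolipram phosphodiesterase inhibitor present; the protocol text gives 20 µM as final concentration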
NPY-Y1 PAM-ag: NPY-Y1 receptor potentiators or agonists, primary screen, cell-based. Neuropeptide Y receptor type 1 (Homo sapiens), P25929. NPY-Y1 expressing cells, potentiator/agonist activation. activation, % at 3.6 µM. 220,000 tested, 0.37% active. AID 1304, 2008; in the data active means activation above about 33%, passing the limit was not always enough;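 further: cells stimulated with NPY at EC10 then isoproterenol at EC100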
Target sequence (P25929 whole entry, looked up): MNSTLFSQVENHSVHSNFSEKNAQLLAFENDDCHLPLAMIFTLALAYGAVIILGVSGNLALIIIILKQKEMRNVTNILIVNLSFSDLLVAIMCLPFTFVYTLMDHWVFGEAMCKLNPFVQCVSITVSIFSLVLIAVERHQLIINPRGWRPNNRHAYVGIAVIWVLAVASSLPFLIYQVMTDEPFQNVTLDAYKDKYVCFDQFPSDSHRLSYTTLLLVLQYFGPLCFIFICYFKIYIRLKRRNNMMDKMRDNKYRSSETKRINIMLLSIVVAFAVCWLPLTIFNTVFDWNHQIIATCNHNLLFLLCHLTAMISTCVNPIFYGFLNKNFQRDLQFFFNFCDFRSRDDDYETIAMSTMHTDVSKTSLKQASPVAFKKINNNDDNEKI
NPY2 pot ag: NPY-Y2 potentiators or agonists, primary screen, cell-based; Neuropeptide Y receptor type 2 (Homo sapiens), P49146; cells expressing NPY-Y2, potentiator/agonist read-out; activation, % at 3.6 µM; 220,000 tested, 0.45% active; in the data active means activation above about 27%;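 further: cells stimulated with NPY near EC25 plus isoproterenol at EC100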
NPY Y2 blocker: NPY-Y2 receptor antagonists, primary screen, cell-based; inhibition, % at 2.7 µM; 140,000 tested, 0.99% active; NPY-Y2 expressing cells, antagonist mode; Neuropeptide Y receptor type 2 (Homo sapiens), P49146; in the data active means inhibition above about 17%
NPY Y1 blocker: NPY-Y1 receptor antagonists, primary screen, cell-based; inhibition, % at 3.6 µM; Neuropeptide Y receptor type 1 (Homo sapiens), P25929; AID 1040, 2008; 200,000 tested, 1% active; HEK293-CNG Y1 cells, membrane potential fluorescence; NPY at EC95, then isoproterenol;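 active means inhibition above the campaign mean inhibition of all tested compounds plus 3 SD, cut at about 20% in these data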
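Material: HEK293 cells co-expressing NPY Y1 receptor and cyclic-nucleotide gated channel. Timing: compound incubation 1 h at room temperature, readout 45 min post-stimulation. Signal: fluorescence, membrane potential probe.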
Numbers stand for hits; ! = a repeat was not active.

`CC(C)n1c2ccccc2c2cc([N+](=O)[O-])ccc21` gave EP2 modulator 65, PGE2 EP2 inh inactive, NPY-Y1 PAM-ag inactive, NPY2 pot ag inactive, NPY Y2 blocker inactive and NPY Y1 blocker inactive.
Screening CCC(c1nnnn1C1CCCCC1)N(Cc1ccc(C)cc1)Cc1cc2c(C)ccc(C)c2[nH]c1=O (configuration not stated) returned EP2 modulator inactive and PGE2 EP2 inh inactive.
CCOC(=O)c1c(NC(=O)COc2cccc3c2CCN(Cc2ccc(F)cc2)C3=O)sc2c1CCC2 was read as EP2 modulator inactive, PGE2 EP2 inh inactive, NPY-Y1 PAM-ag inactive, NPY2 pot ag inactive, NPY Y2 blocker inactive and NPY Y1 blocker inactive.
`Cc1ccc(S(=O)(=O)N(C)Cc2ccc(-c3nnco3)cc2)cc1` gave EP2 modulator inactive, PGE2 EP2 inh inactive, NPY-Y1 PAM-ag inactive, NPY2 pot ag inactive, NPY Y2 blocker inactive and NPY Y1 blocker inactive.
Screening COc1cc2c(cc1NC(=S)Nc1cccc(C(F)(F)F)c1)oc1ccccc12 returned EP2 modulator inactive, PGE2 EP2 inh inactive, NPY-Y1 PAM-ag inactive, NPY2 pot ag inactive, NPY Y2 blocker inactive and NPY Y1 blocker inactive.
CCCCCCOC(=O)C(C#N)c1nc2ccccc2nc1N1CCN(CC)CC1 (configuration not stated) was read as EP2 modulator inactive, PGE2 EP2 inh inactive, NPY-Y1 PAM-ag inactive, NPY2 pot ag inactive, NPY Y2 blocker inactive and NPY Y1 blocker inactive.
Screening Cc1ccc2cc(C)c(SCC(=O)N3CCCC(C)C3)nc2c1 (configuration not stated) returned EP2 modulator 62 and PGE2 EP2 inh inactive.
`COc1cccc(-n2c(SCC(=O)Nc3ccccc3)nnc2-c2ccoc2C)c1` gave EP2 modulator inactive and PGE2 EP2 inh inactive.
For CCCN1C/C(=C/c2ccc3c(c2)OCO3)C(=O)/C(=C/c2ccc3c(c2)OCO3)C1 the results were EP2 modulator inactive, PGE2 EP2 inh inactive, NPY-Y1 PAM-ag inactive, NPY2 pot ag inactive, NPY Y2 blocker inactive and NPY Y1 blocker inactive.
For O=S1(=O)c2ccccc2N=NN1Cc1ccc(Cl)c(Cl)c1 the results were EP2 modulator inactive, PGE2 EP2 inh 45.1, NPY-Y1 PAM-ag inactive, NPY2 pot ag inactive, NPY Y2 blocker inactive and NPY Y1 blocker inactive.
Fc1ccc(CN(Cc2ccccc2)C(c2cccs2)c2nnnn2C2CCCCC2)cc1 (configuration not stated) was read as EP2 modulator inactive, PGE2 EP2 inh inactive, NPY-Y1 PAM-ag inactive, NPY2 pot ag inactive, NPY Y2 blocker inactive and NPY Y1 blocker inactive.
`COc1cc(/C=C/C(=O)O)cc(Br)c1O` gave EP2 modulator inactive, PGE2 EP2 inh inactive, NPY-Y1 PAM-ag inactive and NPY2 pot ag inactive.
Screening CCN1/C(=C/c2ccc3cc(C)ccc3[n+]2CC)Sc2cc(C)c(C)cc21 returned EP2 modulator inactive, PGE2 EP2 inh 76, NPY-Y1 PAM-ag inactive, NPY2 pot ag inactive and NPY Y1 blocker inactive.
Screening CCOC(=O)c1c(-c2ccccc2)csc1NC(=S)NC returned EP2 modulator inactive, PGE2 EP2 inh inactive, NPY-Y1 PAM-ag inactive, NPY2 pot ag inactive, NPY Y2 blocker inactive and NPY Y1 blocker inactive.
For O=c1[nH]c(=S)[nH]c(-c2ccccc2)c1Cc1c(O)ccc2ccccc12 the results were EP2 modulator inactive and PGE2 EP2 inh 46.
Screening Cc1ccc(C)c(N2CCN(Cc3nnnn3C3CCCCC3)CC2)c1 returned EP2 modulator 61!, PGE2 EP2 inh inactive, NPY-Y1 PAM-ag inactive, NPY2 pot ag inactive, NPY Y2 blocker inactive and NPY Y1 blocker inactive.
CC(CCC(=O)O)(c1cc(Br)c(O)c(Br)c1)c1cc(Br)c(O)c(Br)c1 was read as EP2 modulator inactive and PGE2 EP2 inh 40.
For Nc1ncnc2nc(-c3ccc(C[P+](c4ccccc4)(c4ccccc4)c4ccccc4)cc3)[nH]c12 the results were EP2 modulator inactive and PGE2 EP2 inh 40.5.
Screening O=C1Nc2ccccc2/C1=C/C(=O)c1cccs1 returned EP2 modulator inactive, PGE2 EP2 inh 68.5, NPY-Y1 PAM-ag inactive, NPY2 pot ag inactive, NPY Y2 blocker inactive and NPY Y1 blocker inactive.
Screening Clc1ccc(COn2c(-c3ccc(Cl)cc3)nc3ccccc32)cc1 returned EP2 modulator inactive, PGE2 EP2 inh inactive, NPY-Y1 PAM-ag inactive, NPY2 pot ag inactive, NPY Y2 blocker 61 and NPY Y1 blocker 84.
Screening COCC(=O)Nc1ccccc1Br returned EP2 modulator inactive, PGE2 EP2 inh inactive, NPY-Y1 PAM-ag inactive, NPY2 pot ag inactive, NPY Y2 blocker inactive and NPY Y1 blocker inactive.
For COC(=O)CNC(=O)c1cc(-c2ccncc2)nc2c(C)c(Cl)ccc12 the results were EP2 modulator inactive, PGE2 EP2 inh inactive, NPY-Y1 PAM-ag inactive, NPY2 pot ag inactive and NPY Y1 blocker inactive.
Screening CCOC(=O)c1sc(NC(=O)CSc2nc3cc(OC)ccc3cc2C#N)nc1C returned EP2 modulator inactive and PGE2 EP2 inh inactive.
Screening CN(C)CCN1C(=O)C(=O)/C(=C(\O)c2ccccc2)C1c1ccco1 (configuration not stated) returned EP2 modulator inactive and PGE2 EP2 inh inactive.
For N=c1n(CCOc2ccc3ccccc3c2)c2ccccc2n1CC(N)=O the results were EP2 modulator inactive and PGE2 EP2 inh inactive.
Screening CCOCCn1c(SCCCc2ccccc2)nc2c1c(=O)[nH]c(=O)n2C returned EP2 modulator 62, PGE2 EP2 inh inactive, NPY-Y1 PAM-ag inactive, NPY2 pot ag inactive, NPY Y2 blocker inactive and NPY Y1 blocker inactive.
Cc1ccc(C(O)CN2CCC(O)(c3ccc4c(c3)OCO4)CC2)cc1 (configuration not stated) was read as EP2 modulator inactive and PGE2 EP2 inh inactive.
For COc1ccc(C2=CC3=C(Br)C(=O)C(C)(O)C(=O)C3=CO2)cc1 (configuration not stated) the results were EP2 modulator inactive and PGE2 EP2 inh 133.8.
Screening OC(COc1ccc(C2C=CCC2)cc1)CN1CCCCC1 (configuration not stated) returned EP2 modulator inactive, PGE2 EP2 inh inactive, NPY-Y1 PAM-ag 60, NPY2 pot ag 73, NPY Y2 blocker inactive and NPY Y1 blocker inactive.
For CN(C)c1ccc(C(=C2C=CC(=[N+](C)C)C=C2)c2ccc(N(C)C)cc2)cc1 the results were EP2 modulator inactive and PGE2 EP2 inh inactive.
`Cc1cc(-c2cnc(C)nc2C2CCCN(C(=O)c3cccnc3)C2)on1` (configuration not stated) gave EP2 modulator inactive.
